Reference: ChEMBL document CHEMBL4680118, “Cerpegin-derived furo[3,4-c]pyridine-3,4(1H,5H)-diones enhance cellular response to interferons by de novo pyrimidine biosynthesis inhibition” (Eur J Med Chem, 2020)
Activity calls are given as the source filed them. The rule behind the calls is not given here.

Key:
Type in all cases: cell-based
[1] = molecular target: T1, Dihydroorotate dehydrogenase (quinone), mitochondrial (Homo sapiens, UniProt Q02127); assay: Inhibition of DHODH in human HEK293 cells transfected with ISRE-luciferase reporter gene assessed as increase in 125 IU/ml IFN-alpha stimulated IFIT2 mRNA expression at 80 uM measured after 16 hrs by RT-qPCR analysis relative to control
Method in brief: (§1)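 ISRE-Luc HEK cells co-treated with increasing IFN-α concentrations and DMSO or compound (80 µM) for 16 h. Total RNA extracted from 2×10^5 cells with DNase step; qPCR 35 cycles. CT values normalized to RPL13A and unstimulated controls (2^-ΔΔCT), expressed as fold change versus DMSO alone. Three independent experiments; two-way ANOVA with Bonferroni.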

[2] = molecular target: T1, Dihydroorotate dehydrogenase (quinone), mitochondrial; assay: Inhibition of DHODH in […] treated with R848 stimulated cell supernatant assessed as increase in IFN-gamma-containing conditioned supernatant-stimulated cellular response at 80 uM measured after 24 hrs by luciferase reporter gene assay
Method in brief: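 Donor PBMCs were activated for 24 h with R848 at 5 µg/ml, and the supernatants (containing IFN-γ) were collected. HEK-293 ISRE-Luc reporter cells, not PBMCs, were then stimulated with these supernatants diluted 1/8 to 1/64, in the presence of DMSO or compound at 80 μM. Luciferase was read at 24 h and normalized to cells given the 1/8 dilution. Three independent experiments; two-way ANOVA with Bonferroni.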

[3] = molecular target: T1, Dihydroorotate dehydrogenase (quinone), mitochondrial; assay: Inhibition of DHODH in human HEK293 cells transfected with ISRE-luciferase reporter gene assessed as increase in 60 IU/ml IFN-alpha stimulated IFIT1 mRNA expression at 80 uM measured after 16 hrs by RT-qPCR analysis relative to control; method in brief: as §1
[4] = molecular target: T1, Dihydroorotate dehydrogenase (quinone), mitochondrial; assay: Inhibition of DHODH in human HEK293 cells transfected with ISRE-luciferase reporter gene assessed as increase in 60 IU/ml IFN-alpha stimulated PKR mRNA expression at 80 uM measured after 16 hrs by RT-qPCR analysis relative to control
Method in brief: (§2)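 HEK-293 ISRE-Luc cells (DMEM, 10% FCS, 37°C, 5% CO2) were given increasing IFN-α doses together with DMSO or compound at 80 μM, then harvested at 16 h. RNA was extracted from 2×10^5 cells with DNase treatment. Transcripts were run by qPCR for 35 cycles and normalized to RPL13A and to unstimulated controls by 2^-ΔΔCT. Values are fold change versus DMSO; three independent experiments; two-way ANOVA with Bonferroni.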

[5] = molecular target: T1, Dihydroorotate dehydrogenase (quinone), mitochondrial; assay: Inhibition of DHODH in human HEK293 cells transfected with ISRE-luciferase reporter gene assessed as increase in 250 IU/ml IFN-alpha stimulated IFITM3 mRNA expression at 80 uM measured after 16 hrs by RT-qPCR analysis relative to control; method in brief: as §1
[6] = molecular target: T1, Dihydroorotate dehydrogenase (quinone), mitochondrial; assay: Inhibition of DHODH in human HEK293 cells transfected with ISRE-luciferase reporter gene assessed as increase in 125 IU/ml IFN-alpha stimulated IFIT1 mRNA expression at 80 uM measured after 16 hrs by RT-qPCR analysis relative to control; method in brief: as §1
[7] = molecular target: T1, Dihydroorotate dehydrogenase (quinone), mitochondrial; assay: Inhibition of DHODH in human HEK293 cells transfected with ISRE-luciferase reporter gene assessed as increase in 60 IU/ml IFN-alpha stimulated ISG15 mRNA expression at 80 uM measured after 16 hrs by RT-qPCR analysis relative to control; method in brief: as §2
[8] = molecular target: T1, Dihydroorotate dehydrogenase (quinone), mitochondrial; assay: Inhibition of DHODH in human HEK293 cells transfected with ISRE-luciferase reporter gene assessed as increase in 60 IU/ml IFN-alpha stimulated IFIT2 mRNA expression at 80 uM measured after 16 hrs by RT-qPCR analysis relative to control; method in brief: as §1
[9] = molecular target: T1, Dihydroorotate dehydrogenase (quinone), mitochondrial; assay: Inhibition of DHODH in human HEK293 cells transfected with ISRE-luciferase reporter gene assessed as increase in 125 IU/ml IFN-alpha stimulated IFIT3 mRNA expression at 80 uM measured after 16 hrs by RT-qPCR analysis relative to control; method in brief: as §1
[10] = molecular target: T1, Dihydroorotate dehydrogenase (quinone), mitochondrial; assay: Inhibition of DHODH in human HEK293 cells assessed as reduction in intracellular pyrimidine level measured after 24 hrs by HPLC coupled spectrophotometry
Method in brief: (§3)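 HEK-293 cells plated at 1×10^6 per well, treated 24 h later with compound (80 µM final) or DMSO for 24 h. Pellets deproteinized with 6% perchloric acid, neutralized with Na2CO3, analysed by C18 HPLC at 45°C with ion-pair phosphate/MeOH gradient, detected at 254 nm against reference nucleoside calibration curves. Normalized to viable cell number and DMSO controls.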

[11] = molecular target: T1, Dihydroorotate dehydrogenase (quinone), mitochondrial; assay: Inhibition of DHODH in human HEK293 cells assessed as effect on intracellular purine level measured after 24 hrs by HPLC coupled spectrophotometry; method in brief: as §3
[12] = molecular target: T1, Dihydroorotate dehydrogenase (quinone), mitochondrial; assay: Inhibition of DHODH in human HEK-293 cells transfected with ISRE-luciferase reporter gene assessed as increase in IFN-alpha mediated cellular response at 80 uM in presence of orotate measured after 24 hrs by luciferase reporter gene assay; details: HEK293
Method in brief: (§4)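 ISRE-Luc HEK-293 cells exposed to increasing IFN-α concentrations with DMSO or compound (80 µM), supplemented with uridine (125 µM) or with 3 mM orotate or DHO. Reporter luciferase read after 24 h, normalized to DMSO + IFN-α 250 IU/ml. Means ± SD of three independent experiments; two-way ANOVA.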

[13] = molecular target: T1, Dihydroorotate dehydrogenase (quinone), mitochondrial; assay: Inhibition of DHODH in human HEK293 cells transfected with ISRE-luciferase reporter gene assessed as increase in 125 IU/ml IFN-alpha stimulated DDX58 mRNA expression at 80 uM measured after 16 hrs by RT-qPCR analysis relative to control; method in brief: as §1
[14] = molecular target: T1, Dihydroorotate dehydrogenase (quinone), mitochondrial; assay: Inhibition of DHODH in human HEK293 cells transfected with ISRE-luciferase reporter gene assessed as increase in 60 IU/ml IFN-alpha stimulated MX2 mRNA expression at 80 uM measured after 16 hrs by RT-qPCR analysis relative to control; method in brief: as §2
[15] = molecular target: T1, Dihydroorotate dehydrogenase (quinone), mitochondrial; assay: Inhibition of DHODH in human HEK293 cells transfected with ISRE-luciferase reporter gene assessed as increase in 125 IU/ml IFN-alpha stimulated […] mRNA expression at 80 uM measured after 16 hrs by RT-qPCR analysis relative to control; method in brief: as §1
[16] = molecular target: T1, Dihydroorotate dehydrogenase (quinone), mitochondrial; assay: Inhibition of DHODH in human HEK293 cells transfected with ISRE-luciferase reporter gene assessed as increase in 30 IU/ml IFN-alpha stimulated PML mRNA expression at 80 uM measured after 16 hrs by RT-qPCR analysis relative to control; method in brief: as §1
[17] = molecular target: T1, Dihydroorotate dehydrogenase (quinone), mitochondrial; assay: Inhibition of DHODH in human HEK293 cells transfected with ISRE-luciferase reporter gene assessed as increase in 30 IU/ml IFN-alpha stimulated PKR mRNA expression at 80 uM measured after 16 hrs by RT-qPCR analysis relative to control; method in brief: as §1
[18] = molecular target: T1, Dihydroorotate dehydrogenase (quinone), mitochondrial; assay: Inhibition of DHODH in human HEK293 cells transfected with ISRE-luciferase reporter gene assessed as increase in 250 IU/ml IFN-alpha stimulated PML mRNA expression at 80 uM measured after 16 hrs by RT-qPCR analysis relative to control; method in brief: as §1
[19] = molecular target: T1, Dihydroorotate dehydrogenase (quinone), mitochondrial; assay: Inhibition of DHODH in human HEK-293 cells transfected with ISRE-luciferase reporter gene assessed as increase in IFN-alpha mediated cellular response at 80 uM in presence of DHO measured after 24 hrs by luciferase reporter gene assay; details: HEK293; method in brief: as §4

T1 sequence (Q02127 whole entry): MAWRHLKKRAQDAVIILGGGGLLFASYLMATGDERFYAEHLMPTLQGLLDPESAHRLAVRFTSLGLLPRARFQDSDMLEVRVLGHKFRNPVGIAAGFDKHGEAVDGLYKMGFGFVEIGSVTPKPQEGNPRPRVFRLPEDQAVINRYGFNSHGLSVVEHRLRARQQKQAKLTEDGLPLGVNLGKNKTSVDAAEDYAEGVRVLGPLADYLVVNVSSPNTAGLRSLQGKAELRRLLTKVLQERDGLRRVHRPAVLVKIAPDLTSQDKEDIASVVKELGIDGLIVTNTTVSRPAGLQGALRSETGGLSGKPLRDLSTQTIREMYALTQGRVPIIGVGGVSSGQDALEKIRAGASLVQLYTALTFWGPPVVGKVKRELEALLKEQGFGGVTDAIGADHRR

fold change (FC) [1]: 112
Activity [2]: Active
fold change (FC) [3]: 85
fold change (FC) [4]: 3
fold change (FC) [5]: 15
fold change (FC) [6]: 115
fold change (FC) [7]: 163
fold change (FC) [8]: 61
fold change (FC) [9]: 99
inhibition [10]: Active
Activity [11]: inactive
Activity [12]: inactive
fold change (FC) [13]: 31
fold change (FC) [14]: 13
fold change (FC) [15]: 117
fold change (FC) [16]: 3
fold change (FC) [17]: 2
fold change (FC) [18]: 5
Activity [19]: Active
SMILES: O=C1OC2(CCCCC2)c2ccn(C3CC3)c(=O)c21
